# Results taken from ChEMBL document CHEMBL3779771, “Chiral Dihydrobenzofuran Acids Show Potent Retinoid X Receptor-Nuclear Receptor Related 1 Protein Dimer Activation” (J Med Chem, 2016).
# Active and inactive are the calls of the source. The calls are words filed in the database; no cut-off is given here.
# What was measured:
# [1] = biological target: T1, Retinoic acid receptor RXR-alpha (Homo sapiens, UniProt P19793); assay: (§1) Agonist activity at histidine-tagged ligand binding domain of human RXRalpha expressed in Escherichia coli BL21 (DE3) by luciferase reporter gene assay
# T1 sequence (P19793 whole entry): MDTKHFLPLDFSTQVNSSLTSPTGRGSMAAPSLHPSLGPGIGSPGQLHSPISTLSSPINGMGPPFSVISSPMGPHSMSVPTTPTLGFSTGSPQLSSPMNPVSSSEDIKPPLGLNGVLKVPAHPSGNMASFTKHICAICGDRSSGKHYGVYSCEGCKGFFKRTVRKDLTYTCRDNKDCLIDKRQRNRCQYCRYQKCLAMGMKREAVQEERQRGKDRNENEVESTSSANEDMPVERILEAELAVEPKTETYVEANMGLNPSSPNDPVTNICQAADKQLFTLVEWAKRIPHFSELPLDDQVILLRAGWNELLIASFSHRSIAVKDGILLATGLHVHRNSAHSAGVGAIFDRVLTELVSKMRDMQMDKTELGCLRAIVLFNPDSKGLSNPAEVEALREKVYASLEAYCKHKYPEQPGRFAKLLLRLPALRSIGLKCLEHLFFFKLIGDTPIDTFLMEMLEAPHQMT
# [2] = biological target: T2, Retinoic acid receptor RXR-alpha (Homo sapiens) (UniProt P19793); assay: Agonist activity at histidine-tagged ligand binding domain of human RXRalpha expressed in Escherichia coli BL21 (DE3) by luciferase reporter gene assay relative to bexarotene
# T2 sequence (whole entry): T1 sequence (P19793 whole entry)
# [3] = biological target: T3, Nuclear receptor subfamily 4 group A member 2/Retinoic acid receptor RXR-alpha (Homo sapiens, UniProt P19793+P43354); assay: Agonist activity at Renilla luciferase/GFP2-tagged RXRalpha/Nurr1 (unknown origin) expressed in HEK293T cells by BRET2 assay; type: cell-based, HEK-293T
# [4] = biological target: T3, Nuclear receptor subfamily 4 group A member 2/Retinoic acid receptor RXR-alpha; assay: Agonist activity at Renilla luciferase/GFP2-tagged RXRalpha/Nurr1 (unknown origin) expressed in HEK293T cells by BRET2 assay relative to bexarotene; type: cell-based; details: HEK-293T
# How it was run: (§2)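 BRET2 assay with RXR and Nurr1 receptors tagged with GFP and Renilla luciferase, run in whole cells. Potency is given as pEC50, the negative log of molar EC50. Agonist efficacy is expressed relative to bexarotene, set at 100%. Values are mean ± SD of at least three independent experiments.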
# [5] = biological target: T1, Retinoic acid receptor RXR-alpha; assay: Agonist activity at Renilla luciferase/GFP2-tagged RXRalpha homodimer (unknown origin) expressed in HEK293T cells by BRET2 assay; type: cell-based, HEK-293T
# [6] = biological target: T2, Retinoic acid receptor RXR-alpha (Homo sapiens); assay: Agonist activity at Renilla luciferase/GFP2-tagged RXRalpha homodimer (unknown origin) expressed in HEK293T cells by BRET2 assay relative to bexarotene; type: cell-based; details: HEK-293T; how it was run: as §2
# [7] = organism: Homo sapiens; assay: Selectivity ratio of EC50 for Renilla luciferase/GFP2-tagged RXRalpha homodimer (unknown origin) to EC50 for Renilla luciferase/GFP2-tagged RXRalpha/Nurr1 (unknown origin)
# [8] = biological target: T4, Estrogen receptor (Homo sapiens) (UniProt P03372); assay: Activation of estrogen receptor (unknown origin)
# T4 sequence (whole entry): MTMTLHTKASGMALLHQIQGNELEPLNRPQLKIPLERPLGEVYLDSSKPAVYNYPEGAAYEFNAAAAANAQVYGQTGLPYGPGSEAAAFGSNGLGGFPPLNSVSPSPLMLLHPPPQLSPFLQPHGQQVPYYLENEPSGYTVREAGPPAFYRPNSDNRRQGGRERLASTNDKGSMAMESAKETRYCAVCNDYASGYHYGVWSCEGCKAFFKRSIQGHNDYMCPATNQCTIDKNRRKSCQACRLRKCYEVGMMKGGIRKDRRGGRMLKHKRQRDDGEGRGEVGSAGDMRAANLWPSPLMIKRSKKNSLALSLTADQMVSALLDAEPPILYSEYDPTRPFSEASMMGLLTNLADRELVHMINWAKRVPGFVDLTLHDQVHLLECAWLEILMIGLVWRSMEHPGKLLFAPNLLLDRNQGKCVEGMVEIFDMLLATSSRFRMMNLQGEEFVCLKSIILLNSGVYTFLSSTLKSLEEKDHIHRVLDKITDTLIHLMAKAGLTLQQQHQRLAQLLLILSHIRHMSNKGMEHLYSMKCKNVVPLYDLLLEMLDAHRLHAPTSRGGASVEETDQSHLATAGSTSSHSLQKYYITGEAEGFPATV
# [9] = biological target: Retinoic acid receptor (Homo sapiens) (UniProt P13631+P10826+P10276); assay: Activation of RAR (unknown origin); type: protein assay
# [10] = biological target: T2, Retinoic acid receptor RXR-alpha (Homo sapiens); assay: as §1
# T3 sequence (P43354 whole entry, one chain of several): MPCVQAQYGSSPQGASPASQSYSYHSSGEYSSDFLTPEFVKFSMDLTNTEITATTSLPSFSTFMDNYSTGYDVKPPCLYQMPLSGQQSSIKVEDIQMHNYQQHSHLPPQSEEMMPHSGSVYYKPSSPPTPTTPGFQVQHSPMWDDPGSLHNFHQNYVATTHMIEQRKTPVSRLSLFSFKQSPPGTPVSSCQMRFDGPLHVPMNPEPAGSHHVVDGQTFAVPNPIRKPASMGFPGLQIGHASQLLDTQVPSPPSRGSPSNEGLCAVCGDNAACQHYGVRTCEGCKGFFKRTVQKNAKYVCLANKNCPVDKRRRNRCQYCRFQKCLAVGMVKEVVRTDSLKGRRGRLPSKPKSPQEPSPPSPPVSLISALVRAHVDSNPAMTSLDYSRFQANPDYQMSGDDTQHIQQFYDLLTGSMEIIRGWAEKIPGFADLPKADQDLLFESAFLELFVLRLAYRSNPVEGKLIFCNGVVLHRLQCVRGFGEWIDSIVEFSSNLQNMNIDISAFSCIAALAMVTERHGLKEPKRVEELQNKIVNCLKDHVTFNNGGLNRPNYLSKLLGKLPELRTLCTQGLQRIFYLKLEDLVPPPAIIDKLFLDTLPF
# Retinoic acid receptor (Homo sapiens), sequence (P10276 whole entry, looked up): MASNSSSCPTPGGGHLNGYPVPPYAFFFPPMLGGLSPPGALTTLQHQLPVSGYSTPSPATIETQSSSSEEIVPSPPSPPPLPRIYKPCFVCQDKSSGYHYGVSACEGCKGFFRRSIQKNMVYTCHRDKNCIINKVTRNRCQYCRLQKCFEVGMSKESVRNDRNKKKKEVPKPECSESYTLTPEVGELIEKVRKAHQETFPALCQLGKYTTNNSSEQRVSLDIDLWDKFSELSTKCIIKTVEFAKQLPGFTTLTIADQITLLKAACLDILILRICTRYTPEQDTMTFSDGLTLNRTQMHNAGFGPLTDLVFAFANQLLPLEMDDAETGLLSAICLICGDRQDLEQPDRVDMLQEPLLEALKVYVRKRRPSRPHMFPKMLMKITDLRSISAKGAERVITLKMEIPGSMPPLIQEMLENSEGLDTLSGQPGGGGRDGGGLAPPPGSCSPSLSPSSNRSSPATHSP
# Retinoic acid receptor (Homo sapiens), sequence (P10826 whole entry, looked up): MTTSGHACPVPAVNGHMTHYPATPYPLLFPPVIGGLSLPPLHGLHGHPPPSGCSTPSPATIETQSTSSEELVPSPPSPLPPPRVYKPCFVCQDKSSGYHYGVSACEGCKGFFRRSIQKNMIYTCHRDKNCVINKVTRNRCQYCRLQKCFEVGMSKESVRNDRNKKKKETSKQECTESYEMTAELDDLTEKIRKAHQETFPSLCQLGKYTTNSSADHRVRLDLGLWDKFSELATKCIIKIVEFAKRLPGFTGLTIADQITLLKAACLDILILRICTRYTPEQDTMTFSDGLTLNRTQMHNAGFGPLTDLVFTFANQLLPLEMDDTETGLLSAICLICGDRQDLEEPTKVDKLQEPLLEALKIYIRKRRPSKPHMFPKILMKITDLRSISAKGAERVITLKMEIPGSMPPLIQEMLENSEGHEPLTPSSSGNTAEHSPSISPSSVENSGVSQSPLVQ
# Retinoic acid receptor (Homo sapiens), sequence (P13631 whole entry, looked up): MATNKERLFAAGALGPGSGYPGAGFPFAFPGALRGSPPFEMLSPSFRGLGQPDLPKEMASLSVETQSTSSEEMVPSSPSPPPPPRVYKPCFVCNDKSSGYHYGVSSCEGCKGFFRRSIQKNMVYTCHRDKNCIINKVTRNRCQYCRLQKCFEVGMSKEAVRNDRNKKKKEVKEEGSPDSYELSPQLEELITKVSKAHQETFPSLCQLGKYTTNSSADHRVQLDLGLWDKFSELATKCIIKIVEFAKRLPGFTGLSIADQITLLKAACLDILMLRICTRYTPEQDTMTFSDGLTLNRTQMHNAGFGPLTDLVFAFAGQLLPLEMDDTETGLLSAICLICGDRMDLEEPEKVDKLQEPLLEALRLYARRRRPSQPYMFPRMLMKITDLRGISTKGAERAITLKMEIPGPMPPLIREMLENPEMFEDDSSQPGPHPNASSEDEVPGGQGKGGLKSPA
SMILES,EC50 [1],Efficacy [2],EC50 [3],Efficacy [4],EC50 [5],Efficacy [6],Ratio EC50 [7],Activity [8],Activity [9],pEC50 [10]
CC1(C)CCC(C)(C)c2cc3c(cc21)O[C@@H]1CCCC[C@]31c1ccc(C(=O)O)cc1,20 nM,94%,12.6 nM,96%,15.8 nM,80%,–,–,–,–
CC1(C)CCC(C)(C)c2cc3c(cc21)O[C@H]1CCCCC[C@@]31c1ccc(C(=O)O)cc1 (racemic),126 nM,47%,–,–,–,–,–,inactive,inactive,–
CC1(C)CCC(C)(C)c2cc3c(cc21)OC1CCCCC31c1ccc(C(=O)O)c(F)c1 (racemic),50.1 nM,88%,–,–,–,–,–,inactive,inactive,–
CC1(C)CCC(C)(C)c2cc3c(cc21)O[C@H]1CCCC[C@@]31c1ccc(C(=O)O)cc1,–,–,> 3160 nM,92%,–,inactive,–,–,–,inactive
CC1(C)CCC(C)(C)c2cc3c(cc21)OC1CCCCC31c1ccc(O)cc1 (racemic),–,–,–,–,–,–,–,–,–,inactive
CC1(C)CCC(C)(C)c2cc3c(cc21)O[C@H]1CCCCC[C@]31c1ccc(C(=O)O)cc1 (racemic),–,–,–,–,–,–,–,–,–,inactive

# Other lines, results leading:
EC50 [1],Efficacy [2],EC50 [3],Efficacy [4],EC50 [5],Efficacy [6],Ratio EC50 [7],Activity [8],Activity [9],pEC50 [10],SMILES
6.31 nM,119%,12.6 nM,111%,25.1 nM,85%,3,–,–,–,CC1(C)CCC(C)(C)c2cc3c(cc21)O[C@@H]1CCC[C@]31c1ccc(C(=O)O)cc1
50.1 nM,96%,–,–,–,–,–,inactive,inactive,–,CC1(C)CCC(C)(C)c2cc3c(cc21)OC1CCCCC31c1ccc(C(=O)O)cc1 (racemic)
1000 nM,59%,501 nM,49%,–,inactive,–,–,–,–,CC1(C)CCC(C)(C)c2cc3c(cc21)O[C@H]1CCC[C@@]31c1ccc(C(=O)O)cc1
25.1 nM,65%,–,–,–,–,–,inactive,inactive,–,CC1(C)CCC(C)(C)c2cc3c(cc21)OC1CCCC31c1ccc(C(=O)O)cc1 (racemic)
